From ChEMBL document CHEMBL5058577, “EUbOPEN Chemogenomics Library 2 (Multiplex)” (2022)

Test system: U2OS
Test: Multiplex assay against U2OS
Assay type: toxicity, cell-based
Conditions: human
Method in brief: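 Hoechst33342, BioTracker Green Microtubule Cytoskeleton Dye, MitoTracker Red and Annexin V Alexa Fluor 680 were added to live cells at seeding, and imaging on a CQ1 microscope at 37°C and 5% CO2 followed compound addition. Gating by CellPathfinder machine learning separated cells into Hoechst high-intensity objects or normal cells, then normal cells into healthy, pyknosed or fragmented nuclei, then pyknosed cells into mitotic or apoptotic. Per cents of healthy-nucleus cells are reported for the tubulin, mitochondrial-mass and membrane-permeability phenotypes.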

[1] = 12 h, 1 µM, compound concentration 1 uM, replicate 1
[2] = 12 h, 1 µM, compound concentration 1 uM, replicate 2
[3] = 12 h, 10 µM, compound concentration 10 uM, replicate 1
[4] = 12 h, 10 µM, compound concentration 10 uM, replicate 2
[5] = 24 h, 1 µM, compound concentration 1 uM, replicate 1
[6] = 24 h, 1 µM, compound concentration 1 uM, replicate 2
[7] = 24 h, 10 µM, compound concentration 10 uM, replicate 1
[8] = 24 h, 10 µM, compound concentration 10 uM, replicate 2
[9] = 48 h, 1 µM, compound concentration 1 uM, replicate 1
[10] = 48 h, 1 µM, compound concentration 1 uM, replicate 2
[11] = 48 h, 10 µM, compound concentration 10 uM, replicate 1
[12] = 48 h, 10 µM, compound concentration 10 uM, replicate 2

Which “Population Apoptotic (%)” value [1] does the source give for Cn1cc(C(=O)OCC2CCN(CCNS(C)(=O)=O)CC2)c2ccccc21 here?
The value was 73%.

And the “Population Fragmented Nuclei (%)” value [1]?
The value was 27%.

What about the “Population Healthy Nuclei (%)” value [1] of the same molecule?
The value was 63%.

What about the “Population Hoechst High Intensity Objects (%)” value [1] of the same molecule?
The value was 3%.

And the “Population Membrane Permeable-Phenotype (%)” value [1]?
The value was 7%.

What about the “Population Mitochondria Different-Phenotype (%)” value [1] of the same molecule?
The value was 4%.

What about the “Population Mitotic Cells (%)” value [1] of the same molecule?
Its value is 26%.

What about the “Population Normal (%)” value [1] of the same molecule?
Its value is 96%.

What about the “Population Pyknosed Nuclei (%)” value [1] of the same molecule?
Its value is 8%.

What about the “Population Tubulin-Different-Phenotype (%)” value [1] of the same molecule?
The value was 5%.

And the “Total Cell Count” value [1]?
Its value is 226.

What about the “Population Apoptotic (%)” value [2] of the same molecule?
Its value is 77%.

What about the “Population Fragmented Nuclei (%)” value [2] of the same molecule?
The value was 20%.

What about the “Population Healthy Nuclei (%)” value [2] of the same molecule?
Its value is 71%.

And the “Population Hoechst High Intensity Objects (%)” value [2]?
Its value is 0%.

And the “Population Membrane Permeable-Phenotype (%)” value [2]?
Its value is 13%.

And the “Population Mitochondria Different-Phenotype (%)” value [2]?
Its value is 5%.

And the “Population Mitotic Cells (%)” value [2]?
The value was 22%.

And the “Population Normal (%)” value [2]?
Its value is 100%.

And the “Population Tubulin-Different-Phenotype (%)” value [2]?
Its value is 6%.

What about the “Total Cell Count” value [2] of the same molecule?
The value was 110.

What about the “Population Apoptotic (%)” value [3] of the same molecule?
The value was 53%.

What about the “Population Fragmented Nuclei (%)” value [3] of the same molecule?
The value was 36%.

What about the “Population Healthy Nuclei (%)” value [3] of the same molecule?
Its value is 58%.

And the “Population Hoechst High Intensity Objects (%)” value [3]?
The value was 0%.

What about the “Population Membrane Permeable-Phenotype (%)” value [3] of the same molecule?
The value was 10%.

What about the “Population Mitochondria Different-Phenotype (%)” value [3] of the same molecule?
The value was 5%.

And the “Population Mitotic Cells (%)” value [3]?
The value was 46%.

What about the “Population Normal (%)” value [3] of the same molecule?
The value was 99%.

And the “Population Pyknosed Nuclei (%)” value [3]?
Its value is 5%.

What about the “Population Tubulin-Different-Phenotype (%)” value [3] of the same molecule?
The value was 5%.

What about the “Total Cell Count” value [3] of the same molecule?
The value was 252.

And the “Population Apoptotic (%)” value [4]?
Its value is 57%.

What about the “Population Fragmented Nuclei (%)” value [4] of the same molecule?
Its value is 18%.

What about the “Population Healthy Nuclei (%)” value [4] of the same molecule?
Its value is 76%.

And the “Population Hoechst High Intensity Objects (%)” value [4]?
The value was 1%.

And the “Population Membrane Permeable-Phenotype (%)” value [4]?
The value was 17%.

What about the “Population Mitochondria Different-Phenotype (%)” value [4] of the same molecule?
Its value is 13%.

And the “Population Mitotic Cells (%)” value [4]?
The value was 42%.

And the “Population Normal (%)” value [4]?
The value was 98%.

And the “Population Tubulin-Different-Phenotype (%)” value [4]?
The value was 9%.

And the “Total Cell Count” value [4]?
The value was 137.

And the “Population Apoptotic (%)” value [5]?
Its value is 95%.

And the “Population Fragmented Nuclei (%)” value [5]?
The value was 26%.

And the “Population Healthy Nuclei (%)” value [5]?
The value was 65%.

What about the “Population Hoechst High Intensity Objects (%)” value [5] of the same molecule?
The value was 2%.

What about the “Population Membrane Permeable-Phenotype (%)” value [5] of the same molecule?
The value was 4%.

And the “Population Mitochondria Different-Phenotype (%)” value [5]?
Its value is 2%.

What about the “Population Mitotic Cells (%)” value [5] of the same molecule?
Its value is 4%.

What about the “Population Normal (%)” value [5] of the same molecule?
Its value is 97%.

What about the “Population Pyknosed Nuclei (%)” value [5] of the same molecule?
Its value is 8%.

And the “Population Tubulin-Different-Phenotype (%)” value [5]?
The value was 3%.

What about the “Total Cell Count” value [5] of the same molecule?
The value was 263.

What about the “Population Apoptotic (%)” value [6] of the same molecule?
Its value is 100%.

And the “Population Fragmented Nuclei (%)” value [6]?
Its value is 17%.

And the “Population Healthy Nuclei (%)” value [6]?
The value was 78%.

And the “Population Hoechst High Intensity Objects (%)” value [6]?
The value was 0%.

What about the “Population Membrane Permeable-Phenotype (%)” value [6] of the same molecule?
Its value is 10%.

And the “Population Mitochondria Different-Phenotype (%)” value [6]?
Its value is 5%.

And the “Population Mitotic Cells (%)” value [6]?
Its value is 0%.

What about the “Population Normal (%)” value [6] of the same molecule?
Its value is 100%.

What about the “Population Pyknosed Nuclei (%)” value [6] of the same molecule?
The value was 4%.

What about the “Population Tubulin-Different-Phenotype (%)” value [6] of the same molecule?
Its value is 6%.

What about the “Total Cell Count” value [6] of the same molecule?
The value was 144.

What about the “Population Apoptotic (%)” value [7] of the same molecule?
Its value is 92%.

What about the “Population Fragmented Nuclei (%)” value [7] of the same molecule?
The value was 33%.

What about the “Population Healthy Nuclei (%)” value [7] of the same molecule?
The value was 61%.

What about the “Population Hoechst High Intensity Objects (%)” value [7] of the same molecule?
The value was 2%.

And the “Population Membrane Permeable-Phenotype (%)” value [7]?
Its value is 11%.

What about the “Population Mitochondria Different-Phenotype (%)” value [7] of the same molecule?
Its value is 5%.

What about the “Population Mitotic Cells (%)” value [7] of the same molecule?
The value was 7%.

And the “Population Normal (%)” value [7]?
Its value is 97%.

And the “Population Pyknosed Nuclei (%)” value [7]?
The value was 4%.

What about the “Population Tubulin-Different-Phenotype (%)” value [7] of the same molecule?
The value was 4%.

What about the “Total Cell Count” value [7] of the same molecule?
Its value is 281.

What about the “Population Apoptotic (%)” value [8] of the same molecule?
The value was 64%.

And the “Population Fragmented Nuclei (%)” value [8]?
The value was 16%.

And the “Population Healthy Nuclei (%)” value [8]?
Its value is 73%.

And the “Population Hoechst High Intensity Objects (%)” value [8]?
Its value is 1%.

And the “Population Membrane Permeable-Phenotype (%)” value [8]?
Its value is 12%.

And the “Population Mitochondria Different-Phenotype (%)” value [8]?
Its value is 8%.

What about the “Population Mitotic Cells (%)” value [8] of the same molecule?
The value was 35%.

What about the “Population Normal (%)” value [8] of the same molecule?
Its value is 98%.

And the “Population Pyknosed Nuclei (%)” value [8]?
The value was 9%.

And the “Population Tubulin-Different-Phenotype (%)” value [8]?
Its value is 8%.

And the “Total Cell Count” value [8]?
Its value is 150.

And the “Population Apoptotic (%)” value [9]?
Its value is 91%.

And the “Population Fragmented Nuclei (%)” value [9]?
The value was 20%.

What about the “Population Healthy Nuclei (%)” value [9] of the same molecule?
Its value is 69%.

What about the “Population Hoechst High Intensity Objects (%)” value [9] of the same molecule?
Its value is 1%.

What about the “Population Membrane Permeable-Phenotype (%)” value [9] of the same molecule?
Its value is 8%.

And the “Population Mitochondria Different-Phenotype (%)” value [9]?
Its value is 3%.

And the “Population Mitotic Cells (%)” value [9]?
The value was 8%.

And the “Population Normal (%)” value [9]?
Its value is 98%.

What about the “Population Pyknosed Nuclei (%)” value [9] of the same molecule?
Its value is 9%.

And the “Population Tubulin-Different-Phenotype (%)” value [9]?
The value was 5%.

And the “Total Cell Count” value [9]?
The value was 372.

What about the “Population Apoptotic (%)” value [10] of the same molecule?
Its value is 57%.

What about the “Population Fragmented Nuclei (%)” value [10] of the same molecule?
Its value is 13%.

What about the “Population Healthy Nuclei (%)” value [10] of the same molecule?
Its value is 75%.

What about the “Population Hoechst High Intensity Objects (%)” value [10] of the same molecule?
Its value is 2%.

What about the “Population Membrane Permeable-Phenotype (%)” value [10] of the same molecule?
The value was 6%.

What about the “Population Mitochondria Different-Phenotype (%)” value [10] of the same molecule?
The value was 5%.

What about the “Population Mitotic Cells (%)” value [10] of the same molecule?
The value was 42%.

And the “Population Normal (%)” value [10]?
The value was 97%.

What about the “Population Pyknosed Nuclei (%)” value [10] of the same molecule?
The value was 10%.

And the “Population Tubulin-Different-Phenotype (%)” value [10]?
Its value is 4%.

What about the “Total Cell Count” value [10] of the same molecule?
Its value is 182.

And the “Population Apoptotic (%)” value [11]?
Its value is 88%.

And the “Population Fragmented Nuclei (%)” value [11]?
Its value is 30%.

What about the “Population Healthy Nuclei (%)” value [11] of the same molecule?
The value was 58%.

And the “Population Hoechst High Intensity Objects (%)” value [11]?
Its value is 1%.

What about the “Population Membrane Permeable-Phenotype (%)” value [11] of the same molecule?
The value was 9%.

And the “Population Mitochondria Different-Phenotype (%)” value [11]?
Its value is 4%.

And the “Population Mitotic Cells (%)” value [11]?
Its value is 11%.

And the “Population Normal (%)” value [11]?
The value was 98%.

And the “Population Pyknosed Nuclei (%)” value [11]?
Its value is 10%.

And the “Population Tubulin-Different-Phenotype (%)” value [11]?
The value was 7%.

And the “Total Cell Count” value [11]?
The value was 341.

And the “Population Apoptotic (%)” value [12]?
The value was 75%.

And the “Population Fragmented Nuclei (%)” value [12]?
Its value is 9%.

And the “Population Healthy Nuclei (%)” value [12]?
The value was 79%.

And the “Population Hoechst High Intensity Objects (%)” value [12]?
The value was 3%.

What about the “Population Membrane Permeable-Phenotype (%)” value [12] of the same molecule?
Its value is 13%.

What about the “Population Mitochondria Different-Phenotype (%)” value [12] of the same molecule?
The value was 6%.

And the “Population Mitotic Cells (%)” value [12]?
The value was 25%.

What about the “Population Normal (%)” value [12] of the same molecule?
The value was 97%.

And the “Population Tubulin-Different-Phenotype (%)” value [12]?
The value was 5%.

And the “Total Cell Count” value [12]?
The value was 200.
